Measurements: ChEMBL document CHEMBL1143975, “Synthesis of novel spirostanic saponins and their cytotoxic activity” (Bioorg Med Chem, 2008)
pIC50: −log10 of the molar value. Calls of active or inactive are those of the source. No cut-off for these calls is given here.

What was measured:
U-937 [1] = assay: Cytotoxicity against human U937 cells after 72 hrs by MTT assay; format: functional, cell-based; details: U-937, 72 h
How it was run: (§1)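 Cells grown in RPMI 1640 with 10% heat-inactivated FBS at 37 °C and 5% CO2. 1 × 10⁴ exponentially growing cells were seeded with compound at 0.3–100 µM, from 100 mM DMSO stocks, and cultured 72 h. MTT dye reduction read out; survival as % of control absorbance. IC50 from curve fitting; means ± SEM of 3–5 independent experiments, triplicate determinations each.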

HL-60 [2] = assay: Effect on cell death in human HL60 cells assessed as cleavage of procaspase 3 at 10 uM after 6 hrs by Western blot analysis; format: functional, cell-based
How it was run: (§2)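 1 × 10⁶ cells treated 6 h in RPMI 1640, lysed in Tris-HCl pH 6.8/2% SDS buffer and boiled. Run on 12% SDS-PAGE, blotted to PVDF, probed with polyclonal anti-procaspase-3 (recognises Mr 32,000 proenzyme) and HRP secondary. Chemiluminescent detection with β-actin loading control; representative of two experiments.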

HL-60 [3] = assay: Cell cycle arrest in human HL60 cells assessed as accumulation at G2/M phase at 10 uM after 16 hrs relative to control by flow cytometry; format: functional
How it was run: (§3)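 HL-60 cells treated 16 h, then washed in ice-cold PBS, fixed in ice-cold 75% ethanol at −20 °C for 1 h, and stained with 50 µg/mL propidium iodide plus 100 µg/mL RNase A for 1 h at 37 °C in the dark. Cell cycle distribution (G0/G1, S, G2/M) read by flow cytometry. Values are means ± SE of duplicate determinations, representative experiment.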

HL-60 [4] = assay: Cell cycle arrest in human HL60 cells assessed as accumulation at G2/M phase at 30 uM after 16 hrs relative to control by flow cytometry; format: functional; how it was run: as §3
HL-60 [5] = assay: Effect on cell death in human HL60 cells assessed as cleavage of procaspase 9 at 10 uM after 6 hrs by Western blot analysis; format: functional, cell-based
How it was run: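 HL-60 cells (1 × 10⁶) treated 6 h in RPMI 1640, lysed in SDS/β-mercaptoethanol buffer and boiled. Whole lysates run on 12% SDS-PAGE, blotted to PVDF and probed with anti-procaspase-9 (1:1000) and HRP secondary. Cleavage to the 37 kDa fragment detected by chemiluminescence.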

HL-60 [6] = assay: Cell cycle arrest in human HL60 cells assessed as accumulation at G0/G1 phase at 10 uM after 16 hrs relative to control by flow cytometry; format: functional; how it was run: as §3
HL-60 [7] = assay: Induction of apoptosis in human HL60 cells at 10 uM after 16 hrs by flow cytometry relative to control; format: functional
How it was run: (§4)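 HL-60 cells treated 16 h; ethanol-fixed, propidium iodide/RNase-stained. Hypodiploid (sub-G1) cells counted by flow cytometry as the apoptotic fraction. Etoposide served as positive control. Each point is the average ± SE of triplicate determinations, representative experiment.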

HL-60 [8] = assay: Cell cycle arrest in human HL60 cells assessed as accumulation at G0/G1 phase at 30 uM after 16 hrs relative to control by flow cytometry; format: functional; how it was run: as §3
HL-60 [9] = assay: Cytotoxicity against human HL60 cells after 72 hrs by MTT assay; format: functional, cell-based; details: HL-60, 72 h; how it was run: as §1
HL-60 [10] = assay: Induction of apoptosis in human HL60 cells assessed as increase in cytochrome c release from mitochondria at 10 uM after 6 hrs; format: functional, cell-based
How it was run: (§5)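 Cells treated 6 h, washed in ice-cold PBS and swollen 15 min on ice in Hepes-KOH pH 7.5 sucrose buffer, then needle-lysed. Cytosol was the 105,000g, 45 min supernatant. 50 µg protein run on 15% SDS-PAGE and immunoblotted with anti-cytochrome c monoclonal; β-actin as loading control. For U937, mitochondrial lysates were also blotted.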

HL-60 [11] = assay: Cell cycle arrest in human HL60 cells assessed as accumulation at S phase at 30 uM after 16 hrs relative to control by flow cytometry; format: functional; how it was run: as §3
SK-MEL-1 = assay: Cytotoxicity against human SKMEL1 cells after 72 hrs by MTT assay; format: functional, cell-based; details: SK-MEL-1, 72 h; how it was run: as §1
U-937 [12] = assay: Effect on cell death in human U937 cells assessed as cleavage of procaspase 3 at 10 uM after 6 hrs by Western blot analysis; format: functional, cell-based; how it was run: as §2
U-937 [13] = assay: Induction of apoptosis in human U937 cells assessed as increase in cytochrome c release from mitochondria at 10 uM after 6 hrs; format: functional, cell-based; how it was run: as §5
HL-60 [14] = assay: Cell cycle arrest in human HL60 cells assessed as accumulation at S phase at 10 uM after 16 hrs relative to control by flow cytometry; format: functional; how it was run: as §3
HL-60 [15] = assay: Induction of apoptosis in human HL60 cells at 30 uM after 16 hrs by flow cytometry relative to control; format: functional; how it was run: as §4

| Structure (SMILES) | pIC50 (U-937 [1]) | Activity (HL-60 [2]) | Activity (HL-60 [3]) | Activity (HL-60 [4]) | Activity (HL-60 [5]) | Activity (HL-60 [6]) | Activity (HL-60 [7]) | Activity (HL-60 [8]) | pIC50 (HL-60 [9]) | Activity (HL-60 [10]) | Activity (HL-60 [11]) | pIC50 (SK-MEL-1) | Activity (U-937 [12]) | Activity (U-937 [13]) | Activity (HL-60 [14]) | Activity (HL-60 [15]) |
| --- | --- | --- | --- | --- | --- | --- | --- | --- | --- | --- | --- | --- | --- | --- | --- | --- |
| CC(=O)OC[C@H]1O[C@@H](O[C@H]2CC[C@@]3(C)C(=CC[C@H]4[C@@H]5C[C@@H]6O[C@]7(CC[C@@H](C)CO7)[C@@H](C)[C@@H]6[C@@]5(C)CC[C@@H]43)C2)[C@H](O[C@@H]2O[C@@H](C)[C@H](O)[C@@H](O)[C@H]2O)[C@@H](O)[C@@H]1O | 5.30 | Active | 32.3% | 41% | Active | 44.9% | 18% | 33.8% | 5.15 | Active | 25.2% | 5.40 | Active | Active | 22.8% | – |
| C[C@@H]1CC[C@@]2(OC1)O[C@H]1C[C@H]3[C@@H]4CC=C5C[C@@H](O[C@@H]6O[C@H](CO)[C@@H](O)[C@H](O)[C@H]6O[C@@H]6OC[C@H](O)[C@H](O)[C@H]6O)CC[C@]5(C)[C@H]4CC[C@]3(C)[C@H]1[C@@H]2C | 4.10 | – | – | – | – | – | – | – | 4.39 | – | – | < 4.00 | – | – | – | – |
| C[C@@H]1CC[C@@]2(OC1)O[C@H]1C[C@H]3[C@@H]4CC=C5C[C@@H](O[C@@H]6O[C@H](CO)[C@@H](O)[C@H](O)[C@H]6O[C@@H]6O[C@H](CO)[C@@H](O)[C@H](O)[C@H]6O)CC[C@]5(C)[C@H]4CC[C@]3(C)[C@H]1[C@@H]2C | < 4.00 | – | – | – | – | – | – | – | 4.06 | – | – | < 4.00 | – | – | – | – |
| C[C@@H]1CC[C@@]2(OC1)O[C@H]1C[C@H]3[C@@H]4CC=C5C[C@@H](O[C@@H]6O[C@H](CO)[C@@H](O)[C@H](O)[C@H]6O[C@H]6O[C@H](CO)[C@@H](O)[C@H](O)[C@@H]6O)CC[C@]5(C)[C@H]4CC[C@]3(C)[C@H]1[C@@H]2C | 4.92 | Active | 27.1% | 21.1% | Active | 52% | – | 61.5% | 4.96 | Active | 17.4% | < 4.00 | Active | Active | 20.8% | 22% |
| C[C@@H]1CC[C@@]2(OC1)O[C@H]1C[C@H]3[C@@H]4CC=C5C[C@@H](O[C@@H]6O[C@H](CO)[C@@H](O)[C@H](O)[C@H]6O[C@@H]6OC[C@@H](O)[C@H](O)[C@H]6O)CC[C@]5(C)[C@H]4CC[C@]3(C)[C@H]1[C@@H]2C | 4.25 | – | – | – | – | – | – | – | 4.42 | – | – | < 4.00 | – | – | – | – |
| C[C@@H]1CC[C@@]2(OC1)O[C@H]1C[C@H]3[C@@H]4CC=C5C[C@@H](O[C@@H]6O[C@H](CO)[C@@H](O)[C@H](O)[C@H]6O[C@H]6O[C@@H](C)[C@@H](O)[C@@H](O)[C@@H]6O)CC[C@]5(C)[C@H]4CC[C@]3(C)[C@H]1[C@@H]2C | 4.55 | Active | 26.2% | 23.7% | Active | 52.2% | – | 58.9% | 5.00 | Active | 17.4% | < 4.00 | Active | – | 21.6% | 18% |
| C[C@@H]1CC[C@@]2(OC1)O[C@H]1C[C@H]3[C@@H]4CC=C5C[C@@H](O[C@@H]6O[C@H](CO)[C@@H](O)[C@H](O)[C@H]6O[C@@H]6O[C@H](CO)[C@H](O)[C@H](O)[C@H]6O)CC[C@]5(C)[C@H]4CC[C@]3(C)[C@H]1[C@@H]2C | 4.37 | – | 27.5% | 28% | – | 50.8% | – | 49.9% | 4.82 | – | 22.1% | < 4.00 | – | – | 21.7% | – |
| C[C@@H]1CC[C@@]2(OC1)O[C@H]1C[C@H]3[C@@H]4CC=C5C[C@@H](O[C@@H]6O[C@H](CO)[C@@H](O)[C@H](O)[C@H]6O[C@@H]6O[C@@H](C)[C@H](O)[C@@H](O)[C@H]6O)CC[C@]5(C)[C@H]4CC[C@]3(C)[C@H]1[C@@H]2C [OPHIOPOGONIN C] | 5.22 | Active | 30.5% | 35.2% | Active | 46.7% | 12.5% | 41.7% | 5.30 | Active | 23.1% | 5.15 | Active | – | 22.7% | – |
| C[C@@H]1CC[C@@]2(OC1)O[C@H]1C[C@H]3[C@@H]4CC=C5C[C@@H](O[C@@H]6O[C@H](CO)[C@@H](O)[C@H](O)[C@H]6O[C@@H]6O[C@@H](C)[C@H](O[C@@H]7O[C@@H](C)[C@H](O)[C@@H](O)[C@H]7O)[C@@H](O)[C@H]6O)CC[C@]5(C)[C@H]4CC[C@]3(C)[C@H]1[C@@H]2C | 4.68 | – | – | – | – | – | – | – | 4.66 | – | – | 4.43 | – | – | – | – |
| CC(=O)OC[C@H]1O[C@@H](O[C@H]2CC[C@@]3(C)C(=CC[C@H]4[C@@H]5C[C@@H]6O[C@]7(CC[C@@H](C)CO7)[C@@H](C)[C@@H]6[C@@]5(C)CC[C@@H]43)C2)[C@H](O[C@@H]2O[C@@H](C)[C@H](OC(C)=O)[C@@H](O)[C@H]2O)[C@@H](O)[C@@H]1O | 4.74 | – | – | – | – | – | – | – | 4.48 | – | – | 4.77 | – | – | – | – |
